Experimental data: ChEMBL document CHEMBL4118061, “Design and synthesis of potent HIV-1 protease inhibitors with (S)-tetrahydrofuran-tertiary amine-acetamide as P2-ligand: Structure-activity studies and biological evaluation” (Eur J Med Chem, 2017)

Target: Protease (Human immunodeficiency virus 1, UniProt Q9YQ12)
Assay: Inhibition of HIV1 protease expressed in Escherichia coli using Arg-Glu (EDANS)-Ser-GlnAsn-Tyr-Pro-Ile-Val-Gln-Lys(DABCYL)-Arg as substrate preincubated for 20 to 30 mins followed by substrate addition measured for 10 mins by FRET method
How it was run: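 Wild-type HIV-1 protease, cloned and expressed in E. coli, then purified. Inhibitors were dissolved in DMSO and diluted. Reaction buffer: 0.1 M sodium acetate, 1 M NaCl, 1 mM EDTA, 1 mM DTT, 2% DMSO, 1 mg/mL BSA, pH 4.7. Enzyme and inhibitor were preincubated 20-30 min at room temperature, then substrate was added. FRET read-out was recorded for about 10 min.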

Chain of Protease (Q9YQ12 whole entry): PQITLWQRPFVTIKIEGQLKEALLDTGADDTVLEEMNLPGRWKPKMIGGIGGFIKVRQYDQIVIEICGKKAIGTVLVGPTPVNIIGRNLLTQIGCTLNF

Row | IC50 | Structure (SMILES)
1 | 270 nM | CC(C)CN(C[C@@H](O)[C@H](Cc1ccccc1)NC(=O)CN(CC(=O)N(C)C)[C@H]1CCOC1)S(=O)(=O)c1ccc([N+](=O)[O-])cc1
2 | 0.88 nM | COCCN(CC(=O)N[C@@H](Cc1ccccc1)[C@H](O)CN(CC(C)C)S(=O)(=O)c1ccc(N)cc1)[C@H]1CCOC1
3 | 65 nM | CC(C)CN(C[C@@H](O)[C@H](Cc1ccccc1)NC(=O)CN(CC(=O)N(C)C)[C@H]1CCOC1)S(=O)(=O)c1ccc(CO)cc1
4 | 12.6 nM | COc1ccc(S(=O)(=O)N(CC(C)C)C[C@@H](O)[C@H](Cc2ccccc2)NC(=O)CN([C@H]2CCOC2)S(C)(=O)=O)cc1
5 | > 1000 nM | CC(C)CN(C[C@@H](O)[C@H](Cc1ccccc1)NC(=O)CN(CC(=O)N(C)C)[C@H]1CCOC1)S(=O)(=O)c1ccc(OC(F)(F)F)cc1
6 | 33.6 nM | CC(C)CN(C[C@@H](O)[C@H](Cc1ccccc1)NC(=O)CN(CC(N)=O)[C@H]1CCOC1)S(=O)(=O)c1ccc([N+](=O)[O-])cc1
7 | > 1000 nM | COc1ccc(S(=O)(=O)N(CC(C)C)C[C@@H](O)[C@H](Cc2ccccc2)NC(=O)CN([C@H]2CCOC2)S(C)(=O)=O)cc1OC
8 | 19.3 nM | CC(C)CN(C[C@@H](O)[C@H](Cc1ccccc1)NC(=O)CN(CC(N)=O)[C@H]1CCOC1)S(=O)(=O)c1ccc(CO)cc1
9 | 530 nM | CC(C)CN(C[C@@H](O)[C@H](Cc1ccccc1)NC(=O)CN(CC(N)=O)[C@H]1CCOC1)S(=O)(=O)c1ccc(OC(F)(F)F)cc1
10 | 910 nM | CC(C)CN(C[C@@H](O)[C@H](Cc1ccccc1)NC(=O)CN(CC(=O)N1CCOCC1)[C@H]1CCOC1)S(=O)(=O)c1ccc(OC(F)(F)F)cc1
11 | > 1000 nM | COc1ccc(S(=O)(=O)N(CC(C)C)C[C@@H](O)[C@H](Cc2ccccc2)NC(=O)CN(CC(=O)N2CCOCC2)[C@H]2CCOC2)cc1OC
12 | 1.65 nM | CC(C)CN(C[C@@H](O)[C@H](Cc1ccccc1)NC(=O)CN[C@H]1CCOC1)S(=O)(=O)c1ccc2c(c1)OCO2
13 | 46.3 nM | CC(C)CN(C[C@@H](O)[C@H](Cc1ccccc1)NC(=O)CN[C@H]1CCOC1)S(=O)(=O)c1ccc([N+](=O)[O-])cc1
14 | 291 nM | CC(C)CN(C[C@@H](O)[C@H](Cc1ccccc1)NC(=O)CN([C@H]1CCOC1)S(C)(=O)=O)S(=O)(=O)c1ccc([N+](=O)[O-])cc1
15 | 28.6 nM | COc1ccc(S(=O)(=O)N(CC(C)C)C[C@@H](O)[C@H](Cc2ccccc2)NC(=O)CN(CC(=O)N(C)C)[C@H]2CCOC2)cc1
16 | 53.4 nM | CC(C)CN(C[C@@H](O)[C@H](Cc1ccccc1)NC(=O)CN[C@@H]1CCOC1)S(=O)(=O)c1ccc2c(c1)OCO2
17 | 16 nM | COc1ccc(S(=O)(=O)N(CC(C)C)C[C@@H](O)[C@H](Cc2ccccc2)NC(=O)CN[C@@H]2CCOC2)cc1
18 | 56.9 nM | CC(C)CN(C[C@@H](O)[C@H](Cc1ccccc1)NC(=O)CN(CC(=O)N(C)C)[C@H]1CCOC1)S(=O)(=O)c1ccc2c(c1)OCO2
19 | 290 nM | CC(C)CN(C[C@@H](O)[C@H](Cc1ccccc1)NC(=O)CN[C@H]1CCOC1)S(=O)(=O)c1ccc(OC(F)(F)F)cc1
20 | > 1000 nM | CC(C)CN(C[C@@H](O)[C@H](Cc1ccccc1)NC(=O)CN([C@H]1CCOC1)S(C)(=O)=O)S(=O)(=O)c1ccc(OC(F)(F)F)cc1
21 | 22.9 nM | CC(C)CN(C[C@@H](O)[C@H](Cc1ccccc1)NC(=O)CN([C@H]1CCOC1)S(C)(=O)=O)S(=O)(=O)c1ccc2c(c1)OCO2
22 | 0.35 nM | COCCN(CC(=O)N[C@@H](Cc1ccccc1)[C@H](O)CN(CC(C)C)S(=O)(=O)c1ccc(OC)cc1)[C@H]1CCOC1
23 | 17.7 nM | COCCN(CC(=O)N[C@@H](Cc1ccccc1)[C@H](O)CN(CC(C)C)S(=O)(=O)c1ccc([N+](=O)[O-])cc1)[C@H]1CCOC1
24 | 190 nM | COCCN(CC(=O)N[C@@H](Cc1ccccc1)[C@H](O)CN(CC(C)C)S(=O)(=O)c1ccc(OC)c(OC)c1)[C@H]1CCOC1

Row | IC50 | Structure (SMILES)
25 | 4.26 nM | COCCN(CC(=O)N[C@@H](Cc1ccccc1)[C@H](O)CN(CC(C)C)S(=O)(=O)c1ccc(CO)cc1)[C@H]1CCOC1
26 | 0.77 nM | COCCN(CC(=O)N[C@@H](Cc1ccccc1)[C@H](O)CN(CC(C)C)S(=O)(=O)c1ccc2c(c1)OCO2)[C@H]1CCOC1
27 | 38 nM | CC(C)CN(C[C@@H](O)[C@H](Cc1ccccc1)NC(=O)CN(CC(=O)N(C)C)[C@H]1CCOC1)S(=O)(=O)c1ccc(N)cc1
28 | > 1000 nM | COc1ccc(S(=O)(=O)N(CC(C)C)C[C@@H](O)[C@H](Cc2ccccc2)NC(=O)CN(CC(=O)N(C)C)[C@H]2CCOC2)cc1OC
29 | 6 nM | COCCN(CC(=O)N[C@@H](Cc1ccccc1)[C@H](O)CN(CC(C)C)S(=O)(=O)c1ccc2c(c1)OCO2)[C@@H]1CCOC1
30 | 68 nM | COCCN(CC(=O)N[C@@H](Cc1ccccc1)[C@H](O)CN(CC(C)C)S(=O)(=O)c1ccc(OC(F)(F)F)cc1)[C@H]1CCOC1
31 | > 1000 nM | CC(C)CN(C[C@@H](O)[C@H](Cc1ccccc1)NC(=O)CN(CC(N)=O)[C@H]1CCOC1)S(=O)(=O)c1ccc2c(c1)OCO2
32 | 2.23 nM | COc1ccc(S(=O)(=O)N(CC(C)C)C[C@@H](O)[C@H](Cc2ccccc2)NC(=O)CN[C@H]2CCOC2)cc1
33 | 110 nM | CC(C)CN(C[C@@H](O)[C@H](Cc1ccccc1)NC(=O)CN(CC(=O)N1CCOCC1)[C@H]1CCOC1)S(=O)(=O)c1ccc(CO)cc1
34 | 22.7 nM | CC(C)CN(C[C@@H](O)[C@H](Cc1ccccc1)NC(=O)CN([C@H]1CCOC1)S(C)(=O)=O)S(=O)(=O)c1ccc(CO)cc1
35 | 10.2 nM | CC(C)CN(C[C@@H](O)[C@H](Cc1ccccc1)NC(=O)CN[C@H]1CCOC1)S(=O)(=O)c1ccc(CO)cc1
36 | 9.9 nM | COc1ccc(S(=O)(=O)N(CC(C)C)C[C@@H](O)[C@H](Cc2ccccc2)NC(=O)CN(CC(N)=O)[C@H]2CCOC2)cc1OC
37 | 22.8 nM | COCCN(CC(=O)N[C@@H](Cc1ccccc1)[C@H](O)CN(CC(C)C)S(=O)(=O)c1ccc(N)cc1)[C@@H]1CCOC1
38 | 27.2 nM | CC(C)CN(C[C@@H](O)[C@H](Cc1ccccc1)NC(=O)CN(CC(=O)N1CCOCC1)[C@H]1CCOC1)S(=O)(=O)c1ccc2c(c1)OCO2
39 | 98.1 nM | CC(C)CN(C[C@@H](O)[C@H](Cc1ccccc1)NC(=O)CN(CC(=O)N1CCOCC1)[C@H]1CCOC1)S(=O)(=O)c1ccc([N+](=O)[O-])cc1
40 | 160 nM | CC(C)CN(C[C@@H](O)[C@H](Cc1ccccc1)NC(=O)CN(CC(=O)N1CCOCC1)[C@H]1CCOC1)S(=O)(=O)c1ccc(N)cc1
41 | 59.8 nM | CC(C)CN(C[C@@H](O)[C@H](Cc1ccccc1)NC(=O)CN([C@H]1CCOC1)S(C)(=O)=O)S(=O)(=O)c1ccc(N)cc1
42 | 141 nM | CC(C)CN(C[C@@H](O)[C@H](Cc1ccccc1)NC(=O)CN[C@@H]1CCOC1)S(=O)(=O)c1ccc(N)cc1
43 | 310 nM | COc1ccc(S(=O)(=O)N(CC(C)C)C[C@@H](O)[C@H](Cc2ccccc2)NC(=O)CN[C@H]2CCOC2)cc1OC
44 | 57 nM | CC(C)CN(C[C@@H](O)[C@H](Cc1ccccc1)NC(=O)CN(CC(N)=O)[C@H]1CCOC1)S(=O)(=O)c1ccc(N)cc1
45 | 6.85 nM | COCCN(CC(=O)N[C@@H](Cc1ccccc1)[C@H](O)CN(CC(C)C)S(=O)(=O)c1ccc(OC)cc1)[C@@H]1CCOC1
46 | 20.4 nM | COc1ccc(S(=O)(=O)N(CC(C)C)C[C@@H](O)[C@H](Cc2ccccc2)NC(=O)CN(CC(N)=O)[C@H]2CCOC2)cc1
47 | 4.11 nM | CC(C)CN(C[C@@H](O)[C@H](Cc1ccccc1)NC(=O)CN[C@H]1CCOC1)S(=O)(=O)c1ccc(N)cc1
48 | 44 nM | COc1ccc(S(=O)(=O)N(CC(C)C)C[C@@H](O)[C@H](Cc2ccccc2)NC(=O)CN(CC(=O)N2CCOCC2)[C@H]2CCOC2)cc1
